Series [1] concerns MDA-MB-231. The experiment in a line: Antiproliferative activity against human MDA-MB-231 cells at 20 uM after 3 days by DAPI staining-based fluorescence microscopic method relative to control. It is filed as functional. Summed up:
(§1)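 Controls were 0.5% DMSO (negative) and 1 μM doxorubicin (positive). Cells were fixed in 3.7% formaldehyde, stained with 0.4 μg mL–1 DAPI, and nuclei counted by automated fluorescence microscopy. Proliferation % and cell-loss % were calculated against a 24 h cell count and the DMSO 72 h count.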

For series [2], the system named is MDA-MB-468. The experiment in a line: Cytotoxicity against human MDA-MB-468 cells at 0.5 uM after 3 days by DAPI staining-based fluorescence microscopic method relative to control. It is filed as functional. Conditions: in the assay text read “at 1 uM” for “at 0.5 uM”. Summed up: as §1
Series [3] has as its system BT-549. The experiment in a line: Cytotoxicity against human BT549 cells at 0.5 uM after 3 days by DAPI staining-based fluorescence microscopic method relative to control. It is filed as functional. Conditions: in the assay text read “at 1 uM” for “at 0.5 uM”. Summed up: as §1
Series [4] concerns HCC38. The experiment in a line: Cytotoxicity against human HCC38 cells at 0.5 uM after 3 days by DAPI staining-based fluorescence microscopic method relative to control. As to conditions: in the assay text read “at 1 uM” for “at 0.5 uM”. It is filed as functional. The method in brief:
as §1

The test system of another series is HMEC. The experiment in a line: Cytotoxicity against immortalized HMEC at 0.5 uM after 3 days by DAPI staining-based fluorescence microscopic method relative to control. Conditions: human, 72 h, 1 µM, in the assay text read “at 1 uM” for “at 0.5 uM”. It is filed as cell-based. Summed up: as §1
Series [5] relates to MDA-MB-231. The experiment in a line: Cytotoxicity against human MDA-MB-231 cells at 0.5 uM after 3 days by DAPI staining-based fluorescence microscopic method relative to control. It is filed as functional. As to conditions: in the assay text read “at 1 uM” for “at 0.5 uM”. Summed up:
as §1

Series [6] relates to T47D. The experiment in a line: Cytotoxicity against human T47D cells at 0.5 uM after 3 days by DAPI staining-based fluorescence microscopic method relative to control. It is filed as functional. As to conditions: in the assay text read “at 1 uM” for “at 0.5 uM”. Summed up:
as §1

Series [7] has as its system Hs-578T. The experiment in a line: Cytotoxicity against human Hs 578T cells at 0.5 uM after 3 days by DAPI staining-based fluorescence microscopic method relative to control. It is filed as functional. As to conditions: in the assay text read “at 1 uM” for “at 0.5 uM”. The method in brief:
as §1

Series [8] deals with MCF7. The experiment in a line: Cytotoxicity against human MCF7 cells at 0.5 uM after 3 days by DAPI staining-based fluorescence microscopic method relative to control. It is filed as functional. Conditions: in the assay text read “at 1 uM” for “at 0.5 uM”. The method in brief: as §1
For series [9], the system named is MDA-MB-231. The experiment in a line: Induction of reactive oxygen species generation in human MDA-MB-231 cells at 6 uM after 24 hrs by H2DCFDA dye-based fluorescence microscopic method. Conditions: 20 uM, in the assay text read “at 20 uM” for “at 6 uM”. It is filed as functional, cell-based. The method in brief:
(§2)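 MDA-MB-231 cells were exposed for 3 or 24 h, with or without 3 mM N-acetyl-L-cysteine. Intracellular ROS was probed with 10 μM H2DCFDA for 30 min at 37 °C. After a PBS wash, fluorescence intensity was quantified by automated fluorescence microscopy. Cells were grown at 37 °C, 5% CO2.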

Series [10] relates to MDA-MB-231. The experiment in a line: Induction of reactive oxygen species generation in human MDA-MB-231 cells at 20 uM after 24 hrs by H2DCFDA dye-based fluorescence microscopic method. It is filed as functional, cell-based. The method in brief:
as §2

For series [11], the system named is MDA-MB-231. The experiment in a line: Cytotoxicity against human MDA-MB-231 cells by MitoTracker Deep Red staining-based fluorescence microscopic method. It is filed as functional, cell-based. The method in brief:
(§3)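 Stained 60 min with 1 μg mL–1 Hoechst 33342 and 300 nM MitoTracker Deep Red in RPMI/10% FBS, then imaged by automated fluorescence microscopy. Mitochondrial mass taken as mean cytoplasmic MitoTracker intensity. Nuclear fragmentation index from an apoptosis image-analysis module.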

Series [12] has as its system MDA-MB-231. The experiment in a line: Induction of reactive oxygen species generation in human MDA-MB-231 cells at 6 uM after 3 hrs in presence of N-acetyl-L-cysteine by H2DCFDA dye-based fluorescence microscopic method. As to conditions: 20 uM, in the assay text read “at 20 uM” for “at 6 uM”. It is filed as functional, cell-based. The method in brief:
as §2

The test system of series [13] is MDA-MB-231. The experiment in a line: Induction of nuclear morphological changes in human MDA-MB-231 cells assessed as nuclear fragmentation by Hoechst 33342 staining-based fluorescence microscopic method. It is filed as functional, cell-based. The method in brief: as §3
For series [14], the system named is BT-549. The experiment in a line: Cytotoxicity against human BT549 cells at 20 uM after 3 days by DAPI staining-based fluorescence microscopic method relative to control. It is filed as functional.
For series [15], the system named is MDA-MB-231. The experiment in a line: Cell cycle arrest in human MDA-MB-231 cells assessed as accumulation at S phase at 25 uM after 72 hrs by EdU incorporation-based fluorescence microscopic method. It is filed as functional. Summed up: (§4)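 Cells exposed 72 h to 0.2–25 μM, then pulsed 30 min with 30 μM EdU. Fixed in 3.7% paraformaldehyde, permeabilised with 0.1% Triton X100. EdU click-labelled with AF488. Blocked in 3% BSA, then anti-pHH3 (S10) 1:250 and AF647 secondary with Hoechst. S and M phases scored by automated imaging cell-cycle module.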

Series [16] has as its system MDA-MB-231. The experiment in a line: Antiproliferative activity against human MDA-MB-231 cells after 3 days by DAPI staining-based fluorescence microscopic method. It is filed as functional, cell-based. Conditions: MDA-MB-231, 72 h. Summed up: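 Fixed in 3.7% formaldehyde, nuclei stained with 0.4 μg mL–1 DAPI, counted by automated fluorescence microscopy. Proliferation normalised to 0.5% DMSO and to 24 h cell count; IC50 from dose response.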

The subject of series [17] is MDA-MB-231. The experiment in a line: Induction of reactive oxygen species generation in human MDA-MB-231 cells at 6 uM after 3 hrs by H2DCFDA dye-based fluorescence microscopic method relative to control. It is filed as functional. Summed up:
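Exposed 3 or 24 h to 6 μM, with or without 3 mM N-acetyl-L-cysteine. Cells then loaded with 10 μM H2DCFDA for 30 min at 37 °C, washed with PBS, and fluorescence intensity read by automated fluorescence microscopy.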

For series [18], the system named is MCF7. The experiment in a line: Cytotoxicity against human MCF7 cells at 20 uM after 3 days by DAPI staining-based fluorescence microscopic method relative to control. It is filed as functional.
The test system of series [19] is MDA-MB-231. The experiment in a line: Cell cycle arrest in human MDA-MB-231 cells assessed as accumulation at M phase at 25 uM after 72 hrs by pHH3 detection-based fluorescence microscopic method. It is filed as functional. Summed up:
as §4

Series [20] deals with T47D. The experiment in a line: Cytotoxicity against human T47D cells at 20 uM after 3 days by DAPI staining-based fluorescence microscopic method relative to control. It is filed as functional.
Series [21] relates to MDA-MB-468. The experiment in a line: Cytotoxicity against human MDA-MB-468 cells at 20 uM after 3 days by DAPI staining-based fluorescence microscopic method relative to control. It is filed as functional.
Series [22] relates to MDA-MB-231. The experiment in a line: Cytotoxicity against human MDA-MB-231 cells at 20 uM after 3 days by DAPI staining-based fluorescence microscopic method relative to control. It is filed as functional.
The test system of series [23] is Hs-578T. The experiment in a line: Cytotoxicity against human Hs 578T cells at 20 uM after 3 days by DAPI staining-based fluorescence microscopic method relative to control. It is filed as functional.
The next series concerns SK-BR-3. The experiment in a line: Cytotoxicity against human SKBR3 cells at 20 uM after 3 days by DAPI staining-based fluorescence microscopic method relative to control. It is filed as functional.
In series [24] the test system is HCC38. The experiment in a line: Cytotoxicity against human HCC38 cells at 20 uM after 3 days by DAPI staining-based fluorescence microscopic method relative to control. It is filed as functional.
Series [25] concerns MDA-MB-231. The experiment in a line: Induction of necrosis in human MDA-MB-231 cells at 40 uM after 24 hrs by acridine orange/ethidium bromide staining-based flow cytometric method. It is filed as functional, cell-based. In general terms: A flow cytometer gives signals particle by particle.

Each structure is given as a SMILES string. pIC50: −log10 of the molar value. The source made the active and inactive calls. The rule behind the calls is not given here. A value given as a limit tells only on which side of the number the result lay.

For `COc1cc(CCC(=O)N2C=CC(=O)CC2)cc(OC)c1OC`, in the series with MDA-MB-231 [1], the result was inactive.
`O=C1C=CN(C(=O)/C=C/c2ccccc2)CC1` returned an Activity in the series with MDA-MB-231 [1] of 50%.
With `COc1cccc2c1C(=O)c1c(O)c3c(c(O)c1C2=O)C[C@@](O)(C(=O)CO)C[C@@H]3O[C@H]1C[C@H](N)[C@H](O)[C@H](C)O1` [DOXORUBICIN], the Activity with MDA-MB-468 [2] is 0.2 - 50%; with BT-549 [3] it was 0.2 - 50%; in the series with HCC38 [4], 0.2 - 50%; in the series on HMEC, 23.9%; with MDA-MB-231 [5], 0.2 - 50%; in the series with T47D [6], 0.2 - 50%. The Activity in the series on Hs-578T [7] and in the series with MCF7 [8] was 0.2 - 50% throughout.
For the compound `COc1cc(/C=C/C(=O)N2C=CC(=O)CC2)cc(OC)c1OC`, the Activity in the series on MDA-MB-231 [1] came to 50%.
For `COc1cc(/C=C/C(=O)N2CCCCC2)cc(OC)c1O`, the result in the series on MDA-MB-231 [9], in the series with MDA-MB-231 [10], with MDA-MB-231 [11], in the series on MDA-MB-231 [12] and with MDA-MB-231 [13] was inactive.
With `COc1cc(/C=C/C(=O)N2CCC(=O)CC2)cc(OC)c1O`, the Activity result is on record as “>=15 - 80%” in the series with BT-549 [14]; 20% in the series with MDA-MB-231 [17]; “>=15 - 80%” in the series with MCF7 [18]; “>=15 - 80%” with T47D [20]; “>=15 - 80%” in the series with MDA-MB-468 [21]; 60% in the series with MDA-MB-231 [22]. Moreover, the Activity entry with Hs-578T [23], in the series on SK-BR-3 and in the series on HCC38 [24] was “>=15 - 80%” each time. In addition, the outcome in the series on MDA-MB-231 [15] and with MDA-MB-231 [19] was inactive. In the series with MDA-MB-231 [16], this compound gave a negative-log IC50 (pIC50) of 5.18. Also, the outcome in the series on MDA-MB-231 [11], with MDA-MB-231 [13] and in the series on MDA-MB-231 [25] was Active.

A word on the pIC50: it is the negative decadic logarithm of the IC50, by convention in mol/L. A low value points to a high IC50.

(Values after ChEMBL document CHEMBL4251545, “Design and synthesis of cenocladamide analogues and their evaluation against breast cancer cell lines” (Medchemcomm, 2017).)
